Screening results: PubChem BioAssay, The Scripps Research Institute Molecular Screening Center
OX1R antag-1 = antagonists of human orexin 1 receptor (OX1R) | O43613 | OX1R-expressing cells, FRET antagonist read-out | inhibition, % at 6.6 µM | 1.8% of 330,000 active; in the data active means inhibition mostly above about 38%, no sharp cut-off; inactive means mostly below about 40%;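 further: 0% = agonist challenge alone and 100% = reference antagonist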
CHO parental Ca = counter-screen: ATP calcium response change in parental CHO cells; parental CHO-K1, ATP-induced calcium, Fluo-8 fluorescence; inhibition, % at 5.6 µM; AID 463079; 0.63% of 330,000 active;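 active means inhibition above that plate's mean sample inhibition plus 3 SD, cut at about 26% in these data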;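 further: 0% = ATP-challenged DMSO wells and 100% = DMSO wells without ATP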
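Material – parental CHO cells · Reagent – ATP stimulus · Compound – single nominal dose of 5.6 µM per compound · Detection – Fluo-8 fluorescence · Read-out basis – percent inhibition of calcium signal · Controls – ATP-challenged DMSO wells low, unchallenged DMSO wells high · Repeats – no replicates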
OX1R antag-2 = human HCRTR1 antagonism; CHO/OX1R cells, Fluo-8 calcium fluorescence, orexin A; 0.43% of 330,000 active; inhibition, % at 5 µM;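 active means inhibition above its plate's threshold, mean inhibition of all tested compounds on the plate plus 3 SD, cut at about 37% in these data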;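 further: 0% = orexin A challenge wells and 100% = SB-334867-A antagonist wells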
zfTRPN1 agonist = zebrafish TRPN1 (NompC) channel agonism | HEK293 zebrafish TRPN1-YFP, Fluo-8 calcium fluorescence; 100% = response to 87 µM carbachol | activation, % at 3 µM | 0.18% of 220,000 active | AID 1424;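 active means activation above its plate's cutoff, the mean activation of test wells on that plate plus 3 SD, cut at about 19% in these data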;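 further: 0% = DMSO alone and 100% = 87 µM carbachol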
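Assay system: Zebrafish TRPN1-YFP in HEK293 cells | Incubation: Dye loading 1 h at 37 °C, then 30 min room temperature | Measured by: Kinetic Fluo-8 fluorescence, ex 470-495, em 515-575 nm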
TRPML3 agonist = human mucolipin-3 channel agonism; activation, % at 3 µM; 0.29% of 220,000 active; HEK293 TRPML3-YFP, Fluo-8 calcium fluorescence; 100% = the carbachol control signal; AID 1448; Q8TDD5;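 active means activation above its plate's cutoff, the mean activation of the plate's test wells plus 3 SD, cut at about 12% in these data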;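 further: 0% = DMSO only wells and 100% = carbachol wells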
Target sequence (Q8TDD5 whole entry, looked up): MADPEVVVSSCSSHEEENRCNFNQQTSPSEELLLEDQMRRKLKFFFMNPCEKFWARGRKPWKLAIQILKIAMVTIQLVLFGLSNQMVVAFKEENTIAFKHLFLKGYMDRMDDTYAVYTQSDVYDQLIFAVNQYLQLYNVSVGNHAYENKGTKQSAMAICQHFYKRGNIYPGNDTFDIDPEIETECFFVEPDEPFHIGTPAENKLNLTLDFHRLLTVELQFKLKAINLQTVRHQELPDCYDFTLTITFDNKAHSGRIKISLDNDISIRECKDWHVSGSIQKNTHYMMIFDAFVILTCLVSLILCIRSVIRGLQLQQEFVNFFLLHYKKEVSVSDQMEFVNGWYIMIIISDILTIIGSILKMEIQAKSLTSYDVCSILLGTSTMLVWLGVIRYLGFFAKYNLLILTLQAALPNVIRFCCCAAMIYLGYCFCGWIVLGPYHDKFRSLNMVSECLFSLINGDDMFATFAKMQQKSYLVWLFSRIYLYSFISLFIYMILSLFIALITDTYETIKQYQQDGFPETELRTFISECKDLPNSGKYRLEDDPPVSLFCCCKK
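Test system: TRPML3-YFP stable HEK293 cells. Doses: single point at 3 µM. Incubation: dye loading 1 h 37 °C then 30 min ambient, 125 s read. Signal: Fluo-8 calcium dye fluorescence, ex 470-495, em 515-575 nm. Measure: percent activation from peak-to-basal fluorescence ratio, scaled between DMSO and carbachol.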
GPR7 antagonist = antagonists of human GPR7 (neuropeptides B/W receptor 1); 1.1% of 290,000 active; GPR7-expressing cells, fluorescence antagonist assay; AID 1861; P48145; inhibition, % at 4.4 µM; in the data active means inhibition above about 16%, passing the limit was not always enough;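 further: cells stimulated with the agonist NPW; 0% = agonist with vehicle and 100% = vehicle without agonist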
Active calls of the source: *; . = no result shown. This is a sample that favours compounds with a hit; in the whole collection about 3.2% have one here.

SMILES | OX1R antag-1 | CHO parental Ca | OX1R antag-2 | zfTRPN1 agonist | TRPML3 agonist | GPR7 antagonist
O=C(N/N=C/c1cccc2ccccc12)C(=O)N1CCCC1 | 5 | -9 | -17 | . | . | -6
O=C(Cn1cnc2cc([N+](=O)[O-])ccc2c1=O)NC(c1ccccc1)c1ccccc1 | 20 | -3 | -6 | 2 | 0 | 3
CN(Cc1ccccc1)C(=O)c1ccccc1C(=O)OCC(=O)N(Cc1ccccc1)C(C)(C)C | 31* | -20 | 31 | . | . | .
Cc1ccc(C(C)C)c(OCCNC(=O)c2ccccc2O)c1 | 14 | -11 | -24 | . | . | -17
CC1(C)Cc2c(sc3ncnc(NN)c23)CO1 | -2 | -13 | -32 | . | . | -3
Cc1ccc2c(ccc(=S)n2C)c1 | 3 | -6 | -1 | -1 | 0 | -4
Cc1ccc(NC2CCCN(C(=O)c3ccc(F)cc3)C2)cc1C (centres undefined) | 9 | -13 | -4 | . | . | -4
O=C(COC(=O)/C=C/c1cccc(C(F)(F)F)c1)NCc1cccs1 | 3 | 36* | 8 | . | . | .
O=C(Cn1cnc2c(nnn2Cc2ccccc2F)c1=O)OCc1ccccc1 | 10 | 80* | 69* | 1 | 1 | 24
COc1ccc(Cl)cc1NC(=O)CN(c1ccccc1)S(=O)(=O)N(C)C | 53* | -24 | -12 | -1 | 0 | 2
Cc1cc(C)cc(Nc2ccc([N+](=O)[O-])nc2[N+](=O)[O-])c1 | 61* | -11 | -18 | 1 | 0 | -8
COc1cc(/C=C(\C#N)C(N)=O)ccc1OCc1c(C)no[n+]1[O-] | 2 | 1 | -6 | 3 | 1 | 13
COc1ccc(C2C(C(=O)c3cccs3)=C(O)C(=O)N2c2nnc(C)s2)cc1OC (centres undefined) | 21 | -3 | -2 | 0 | 1 | -4
CC(C)CC(c1nnnn1C(C)(C)C)N1CCN(C2CCCC2)CC1 (centres undefined) | 6 | -10 | -17 | -1 | 2 | 18*
CCC(C)(C)n1nnnc1C(c1ccc(OC)c(OC)c1)N1CCN(c2ccccc2)CC1 (centres undefined) | 21 | -23 | -20 | -1 | 0 | 18*
Cc1ccc(S(=O)(=O)N2CCN(CCOc3c(Cl)cccc3Cl)CC2)cc1C | -1 | -22 | -7 | . | . | .
NS(=O)(=O)c1ccc(NC2=CC(=O)C(=O)c3ccccc32)cc1 | 60* | 4 | 8 | . | . | -12
CCN(CC)c1ccc(/C=N/NC(=O)c2cc(C)nc3ccccc23)cc1 | 13 | -11 | -11 | -2 | 0 | 0
COc1cccc(/C=C2\SC(=S)N(CCC(=O)NNC(=O)c3ccccc3OC)C2=O)c1 | 14 | -9 | -17 | . | . | -14
CCc1nc2c(c(=O)c3ccccc3n2C)c(=O)n1C1CCCCCC1 | 32 | -8 | -15 | 19* | 18* | -4
COc1ccc(NC(=O)CCC(=O)N/N=C/c2cccnc2)cc1 | 6 | 1 | -1 | . | . | -6
CCN(CC)c1ccc(NC2=C(Cl)C(=O)c3ccccc3C2=O)cc1 | 36 | 19 | 17 | -1 | 0 | -2
Nc1nc(Cl)cc(NCCc2ccc(O)cc2)n1 | 12 | 1 | 1 | 1 | 1 | 6
CCOC(=O)/C=C/S(=O)(=O)c1ccc(NC(C)=O)cc1 | -3 | 26 | 1 | 0 | 1 | 18*
O=C(NC(c1cccnc1)C(F)(F)F)c1cc(COc2ccc3c(c2)CCCC3)on1 (centres undefined) | 10 | 42* | 19 | . | . | 9
SMILES | OX1R antag-1 | CHO parental Ca | OX1R antag-2 | zfTRPN1 agonist | TRPML3 agonist | GPR7 antagonist
Cc1cc(C(C#N)c2cccc(Cl)c2)n2ncnc2n1 (centres undefined) | 76* | -7 | 0 | -1 | 0 | 14
O=c1[nH]c2ccccc2c2nc3ccccn3c12 | 16 | -9 | -3 | 3 | 1 | -14
Oc1ccc(CCNc2ncnc3ccc(Cl)cc23)cc1 | 86* | 72* | 43* | . | . | 16
CNc1ccccc1C(C)(C)c1cc(-c2cccc(OC)c2)no1 | 14 | 41* | 13 | 1 | 2 | -6
Cc1ccccc1COC(=O)c1cc([N+](=O)[O-])ccc1N1CCOCC1 | 2 | -24 | -39 | . | . | 4
CC1CCc2nc(NC(=O)C3COc4ccccc4O3)sc2C1 (centres undefined) | 39* | -21 | -32 | 2 | 0 | -3
N#C/C(=C\c1ccc(Sc2ccc(Cl)cc2)o1)c1nc2ccccc2[nH]1 | 37 | 39 | 23 | -1 | 1 | -3
COc1ccc(Nc2c(-c3ccc(C)cc3)nc3cnccn23)cc1 | 13 | -14 | -26 | 0 | -1 | 17*
CCN(CC)c1ccc(S(=O)(=O)N2CCOCC2)cc1NC(=O)COC(=O)/C=C/c1ccc(C)o1 | 8 | 15 | 3 | . | . | .
O=C(NC1CCCCC1)C1CCCN1S(=O)(=O)c1cccc2nsnc12 (centres undefined) | 60* | 0 | -3 | 0 | 1 | -8
CC(C)C(=O)Nc1cc2c3c(c1)CCC(=O)N3CCC2 | 0 | 6 | 9 | . | . | -13
CC(=O)Nc1nc(Cn2nnc(-c3ccc4c(c3)OCO4)n2)nc(N(C)C)n1 | 2 | -12 | -17 | 0 | 1 | 1
C#CCn1cc(Cl)cc(C(=O)Nc2ccccc2)c1=O | 0 | -24 | -9 | . | . | 10
O=C(CN1C2CCCC1CC(NC(=O)C1CCCCC1)C2)Nc1ccccc1C(F)(F)F (centres undefined) | 42* | -6 | 2 | . | . | -3
CC(=O)N(C)c1ccc(N=Nc2c(C)[nH]n(C(N)=S)c2=O)cc1 | 56* | -1 | -1 | -1 | 0 | -3
O=C(Nc1ccc2cccnc2c1)c1ccc(Br)cc1 | 30* | -13 | 2 | . | . | -10
O=C(NCCCn1ccnc1)c1cc2cc([N+](=O)[O-])ccc2oc1=O | 69* | 1 | -8 | 0 | 1 | -10
CN(CC(=O)Nc1ccccc1Cl)C(=O)c1ccccc1Sc1ccccc1C#N | 30 | -21 | -19 | . | . | .
Cc1ccc(C(=O)NCC(=O)NCC(c2cccs2)N(C)C)cc1C (centres undefined) | 3 | -10 | 6 | . | . | .
O=P(OC1CCCCC1)(OC1CCCCC1)C(O)c1c(Cl)cccc1Cl (centres undefined) | 45* | -9 | -10 | 0 | 1 | -14
O=C(O)c1ccc(S(=O)(=O)N(Cc2ccccc2)C2CCCCC2)cc1 | 16 | 0 | -9 | . | . | 0
O=C(Nc1ncc([N+](=O)[O-])s1)c1ccccc1Br | 43* | 4 | -2 | . | . | -5
Nc1nc(SCC(=O)N2CCCc3ccccc32)n[nH]1 | 20 | 6 | 5 | . | . | .
CCc1nn(CC(=O)Nc2ccc(Br)c(C)c2)c(=N)s1 | 19 | -10 | -26 | 2 | 1 | -4
Nc1nnc(SCC(=O)NNC(=O)c2ccc([N+](=O)[O-])cc2)s1 | 36* | -2 | 1 | . | . | .
